# LMPTP inh = blocks human LMPTP phosphatase; recombinant LMPTP-A, OMFP fluorogenic substrate, fluorescence intensity; AID 651560; 360,000 compounds, 0.22% hits; inhibition, % at 20 µM; P24666;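 active = compounds that cut the enzyme signal by at least half of the control window in the single-dose screen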;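 note: plate controls were DMSO wells with enzyme plus substrate for no effect and substrate without enzyme for full effect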
# Target sequence (P24666 whole entry, looked up): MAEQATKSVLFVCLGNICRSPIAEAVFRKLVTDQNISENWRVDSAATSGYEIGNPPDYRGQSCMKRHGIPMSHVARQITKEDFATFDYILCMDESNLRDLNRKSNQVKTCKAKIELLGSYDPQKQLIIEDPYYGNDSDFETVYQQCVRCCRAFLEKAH
#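 Assay system: LMPTP-A, protein tyrosine phosphatase of low molecular weight / Medium: pH 6.0 Bis-Tris buffer with DTT and Triton X-100 / Schedule: 50 min enzyme reaction at room temperature, protected from light / Measured by: endpoint fluorescence intensity from OMFP dephosphorylation / Read-out basis: % inhibition relative to no-enzyme and uninhibited control wells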
# DNMT1 inh = inhibitors of human DNMT1; P26358; 360,000 compounds, 0.83% hits; inhibition (reported as % activation of signal), % at 10 µM; DNMT1 molecular beacon, Hinp1I cleavage, fluorescence; in the data active = inhibition above about 50%
# Scp1 inh = Scp-1 (human) phosphatase inhibition | Q9GZU7 | Recombinant Scp1, phosphopeptide, malachite green phosphate absorbance | inhibition, % at 20 µM | 340,000 compounds, 0.88% hits | AID 493091;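 active = inhibition above about 50% at 20 µM, limit read from the data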;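 note: plate controls were DMSO wells with enzyme for no effect and wells lacking enzyme for full effect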
# Target sequence (Q9GZU7 76-261 limits assumed): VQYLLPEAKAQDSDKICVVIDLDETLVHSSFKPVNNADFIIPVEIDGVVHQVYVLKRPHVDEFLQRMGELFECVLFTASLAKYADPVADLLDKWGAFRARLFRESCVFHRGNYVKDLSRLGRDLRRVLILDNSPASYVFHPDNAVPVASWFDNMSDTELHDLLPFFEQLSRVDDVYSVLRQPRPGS
#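 System: SCP-1 catalytic domain; Reagent: Phospho 17-mer peptide substrate; Doses: one concentration, 20 µM, with 1.0% DMSO; Incubation: 45 min room-temperature reaction, 5 min colour, 30 min stabiliser; Signal: Phosphate-binding colour reagent, absorbance read at 630 nm.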
# STEP block = inhibitors of human striatal-enriched phosphatase STEP | recombinant STEP, OMFP fluorogenic substrate, fluorescence | inhibition, % at 20 µM | 360,000 compounds, 0.25% hits | P54829;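 active = inhibition at 20 µM, scaled per plate between control wells, above about 37%, limit read from the data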;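 note: 0% = DMSO with enzyme and substrate and 100% = substrate only without enzyme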
#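 Assay system: isolated STEP enzyme / Timing: 20 min at room temperature, dark / Doses: 20 µM, 1% DMSO / Technique: fluorescence intensity, excitation 480 nm, emission 540 nm / Reagent: fluorogenic phosphatase substrate OMFP at 25 µM final / Measure: percent inhibition scaled to no-enzyme and uninhibited-enzyme controls, plate-pattern corrected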
# SUMO1 PPI mod = SUMO1-SIM interaction modulation; AID 602429; inhibition, % at 20 µM; SUMO1 binding to a labelled peptide, TR-FRET, 1 h; P63165; 360,000 compounds, 0.33% hits; in the data active = inhibition above about 37%
# Target sequence (P63165 whole entry, looked up): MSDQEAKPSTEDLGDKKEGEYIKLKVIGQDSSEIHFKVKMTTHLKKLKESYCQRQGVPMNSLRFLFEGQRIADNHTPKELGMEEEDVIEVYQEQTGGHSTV
# * hit, by the source's call; nt = no result shown. Compounds with a hit are over-represented: about 1.7% of the library has one in this group of screens.
SMILES,LMPTP inh,DNMT1 inh,Scp1 inh,STEP block,SUMO1 PPI mod
CC(C)n1nnc(-c2ccc(OCc3ccccc3F)cc2)n1,2,-3,58*,1,2
CC(C)CC1Nc2ccc(C(=O)NCCCN3CCOCC3)cc2NC1=O (stereo unspecified),-1,-5,1,-1,-9
Cc1ccc(-n2nc(C)c(/C=N/n3c(C)n[nH]c3=S)c2Cl)cc1,0,1,-10,1,38*
COC(=O)c1cc(CNC(=O)CCCSc2ccccc2)ccc1OC,-1,-2,-1,1,6
CCOC(=O)c1sc2nc(OCCN3CCOCC3)cc(C)c2c1N,57*,nt,nt,nt,10
COc1cccc(C(=O)NCCS(=O)(=O)N(C)Cc2ccccc2)c1,-1,1,-8,-3,5
COC(=O)/C(=C\Nc1ccc(OC)cc1)NC(=O)c1ccc(Cl)cc1Cl,-2,-5,4,2,-1
Cc1ccc(C)c(-n2sc3ccc(F)cc3c2=O)c1,0,2,70*,0,2
O=C(/C=C/c1ccco1)NC(=S)Nc1cccc(C(=O)O)c1,0,38,64*,15,2
COc1cccc(-n2c(SCc3cc(=O)oc4cc(O)c(O)cc34)nc3ccccc3c2=O)c1,52*,31,32,12,2
Cc1ccc(-c2cnc(C(O)c3ccc(Cl)c(Cl)c3)[nH]2)cc1 (stereo unspecified),0,5,nt,0,0
C/C=C/c1ccc(OCC(=O)OCc2csc(CC(=O)Nc3ccccc3C)n2)c(OC)c1,1,-4,-3,2,-4
N#Cc1c(N2CCCC2)nc(N)c2c(N)nc(N3CCCC3)cc12,41,118*,8,60*,48*
CN(Cc1ccccc1F)C(=O)CNC(=O)Cc1cccc2ccccc12,-8,0,-7,4,-2
COC(=O)c1ccc2c(c1)C(=O)/C(=C/c1ccc(O)cc1)O2,7,-5,18,-1,47*
O=C(Nc1cc(Cl)ccc1N1CCOCC1)C1=COCCO1,0,2,-3,2,4
NS(=O)(=O)c1ccc(CCNC(=O)C(c2ccccc2)c2ccccc2)cc1,-1,1,-6,-1,-4
COc1ccc(N2CCN(Cc3cc(=O)oc4ccc(C)cc34)CC2)cc1,-2,43,-3,6,-1
CC(C(=O)Nc1ccc(C#N)cc1)N(C)CC(=O)N(C)c1c(N)n(Cc2ccccc2)c(=O)[nH]c1=O (stereo unspecified),-1,4,-10,-4,46*
Cc1nn(-c2ccccc2)c(C)c1/C=N/n1c(-c2ccncc2)n[nH]c1=S,2,4,1,4,5
CC(C)CCn1c(N)c(S(=O)(=O)c2cccs2)c2nc3ccccc3nc21,4,-27,3,2,6
COc1ccc(OC)c(-c2c3cc(O)c(=O)cc-3oc3cc(O)c(O)cc23)c1,78*,150*,68*,16,25
CC(C)CCCCCCCCCCCCC(=O)NCC(=O)NC1C(C)OC(Nc2ncnc3nc[nH]c23)C(O)C1O (stereo unspecified),-1,94*,-8,1,12
Cc1cc(NC(=O)C2CCN(C(=O)c3ccco3)CC2)ccc1Br,-1,-12,-6,0,-1
CCN(CC)CCNc1ccc(C)c2sc3ccc(O)cc3c(=O)c12,0,54*,12,3,-26
SMILES,LMPTP inh,DNMT1 inh,Scp1 inh,STEP block,SUMO1 PPI mod
O=C(Nc1nccs1)c1ccc(CSc2ccccc2)o1,49*,0,4,0,7
CC1CCN(C(=O)COC(=O)/C=C/c2ccc(Br)o2)CC1,8,23,-4,1,-13
Cc1sc(NC(=O)CSc2nnc(-c3ccccc3)o2)c(C#N)c1C,0,2,-7,2,3
COC(=O)[C@]12CCCCC=C1N(Cc1ccco1)C(=O)[C@H](CC(=O)NCc1cccc3ccccc13)C2,1,nt,nt,nt,6
CCOc1ccc(NC(=S)N2CCc3cc(OC)c(OC)cc3C2COc2ccc3c(C)cc(=O)oc3c2)cc1 (stereo unspecified),2,-8,-8,24,-3
Cc1cnc(C=NNC(N)=S)c2cccc(N)c12,86*,114*,84*,97*,107*
C=CCn1c(SCC(=O)NC2CC2)nc2ccccc2c1=O,-1,1,-6,-1,1
CCC(CN(C)C)Oc1cc(NCc2ccccc2)c2ncn(C(C)C)c2c1 (stereo unspecified),5,61*,2,-2,5
CCC(O)(CC)C(=O)NN(C(=O)CCl)c1ccccc1,0,4,-8,-2,4
CC(NCC(O)COCc1ccc(Cl)cc1)c1ccccc1 (stereo unspecified),-2,3,-13,-3,65*
Cc1ccc(CNC(=O)c2ccc(CNS(=O)(=O)c3ccc4c(c3)C(C)(C)C(=O)N4C)cc2)o1,-1,-5,-10,-4,2
CSCCC1NC(=O)N(C(C)C(=O)Nc2cc(Cl)cc(Cl)c2)C1=O (stereo unspecified),0,-1,-2,2,0
COc1ccc(-n2c(SCC(=O)Nc3ccc(NC(C)=O)cc3)nc3ccccc3c2=O)cc1,-1,-8,-4,2,11
COC(=O)c1ccc(Nc2nc(-c3ccncc3)nc3ccccc23)cc1,3,8,4,1,38
OC(c1ccccc1)c1nc(/C=C/c2ccccc2)cs1 (stereo unspecified),2,2,nt,0,-27
Cn1c2ccccc2c(=O)c2cc(C#Cc3ccccn3)ccc21,11,26,58*,4,-15
Nc1ccccc1S(=O)(=O)NCCCCc1ccccc1,1,0,-4,0,-2
COc1ccc(-c2csc(NC(=O)C3CCN(c4ncnc5sc(C)c(C)c45)CC3)n2)cc1OC,4,-8,8,-2,10
O=C(N/N=C/c1ccc(-c2cccc([N+](=O)[O-])c2)o1)c1cccs1,3,1,-9,1,6
Cc1ccc(NC2CCCN(C(=O)CCn3nccc3C)C2)cc1C (stereo unspecified),0,-1,1,1,-3
Cc1cc(=O)oc2cc(OCC(=O)NCCCN3CCOCC3)ccc12,-1,0,-3,1,40*
COc1ccc2[nH]c3c(=O)n(/N=C/c4ccc(OC)c(CN5CCCC5)c4)c(C)nc3c2c1,7,12,-4,0,66*
Oc1[nH]c2ccccc2c1N=Nc1c(F)c(F)c(Cl)c(F)c1F,-1,-2,-10,-1,-5
CCc1noc(C)c1C(=O)Nc1ccc(Cl)c(S(=O)(=O)N2CCCCC2)c1,1,0,-10,0,-1

# Screening data: PubChem BioAssay, Sanford-Burnham Center for Chemical Genomics
